pIC50: −log10 of the molar value.
Legend:
[1] = tested on: CCRF-CEM; assay: Concentration of compound required to inhibit 50% of host cell replication of human immunodeficiency virus in CEM-F cells; assay type: functional
[2] = tested on: CCRF-CEM; assay: Concentration of compound required to inhibit 50% of viral replication of human immunodeficiency virus in CEM-F cells; assay type: functional, cell-based
[3] = Ratio of TICD50 to that of IC50 of human immunodeficiency virus (HIV-1); assay type: functional; set-up: reference not given here
[4] = tested on: Rauscher murine leukemia virus; assay: Concentration of compound required to inhibit 50% of viral replication of Rauscher-Murine leukemia virus; assay type: functional, organism-based
[5] = tested on: Rauscher murine leukemia virus; assay: Concentration of compound required to inhibit 50% of host cell replication of Rauscher-Murine leukemia virus; assay type: functional
[6] = Ratio of TICD50 to that of IC50 of Rauscher-Murine leukemia virus (R-MuLv); assay type: functional; set-up: reference not given here
[7] = Metabolic stability (Half life)of the compound at pH-7.4 was evaluated; assay type: ADME
How it was run: (§1)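 Compound at 2 mg/mL held at 37 °C in phosphate-buffered saline, pH 7.4, with no enzymes present. At various times, aliquots were analysed by reverse-phase C-18 HPLC with a linear 0–30% CH3CN gradient into 0.01 M ammonium acetate (pH 5.5) over 30 min, monitored by UV at 254 nm. Intact anhydro compound, generated parent nucleoside and pyrimidine base were measured, and the half-life was derived.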

[8] = Metabolic stability (Half life) at pH-2.0 was evaluated; assay type: ADME
How it was run: (§2)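 Chemical (non-enzymatic) stability. Each compound at 2 mg/mL was incubated in 0.01 N HCl (pH 2.0) at 37 °C. Aliquots taken at various times were run on reverse-phase C-18 HPLC with a linear 0–30% CH3CN gradient into 0.01 M ammonium acetate (pH 5.5) over 30 min, with UV detection at 254 nm. Remaining anhydro compound, released parent nucleoside and pyrimidine base were quantified, and the half-life was derived.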

[9] = Metabolic stability (Half life) at pH-7.4 was evaluated; assay type: ADME; how it was run: as §1
[10] = Metabolic stability (Half life)of the compound at pH-2.0 was evaluated; assay type: ADME; conditions: read-out: T1/2 h/; how it was run: as §2
[11] = tested on: Rauscher murine leukemia virus; assay: Cytotoxic concentration of compound required to inhibit 50% of host cell replication of Rauscher-Murine leukemia virus; assay type: functional

## [N-]=[N+]=N[C@H]1C[C@H](n2cc(Br)c(=O)[nH]c2=O)O[C@@H]1CO
[1]
  CC50 (50% host cell growth inhibition): 127 µM
[2]
  pIC50: 5.06
[3]
  Ratio: 15
[4]
  pIC50: 6.64
[5]
  TCID50: >301 µM
[6]
  Ratio: 1309

## [N-]=[N+]=N[C@H]1C[C@H](n2cc(I)c(=O)[nH]c2=O)O[C@@H]1CO
[1]
  CC50 (50% host cell growth inhibition): 153 µM
[2]
  pIC50: 4.90
[3]
  Ratio: 12
[4]
  pIC50: 6.68
[5]
  TCID50: >264 µM
[6]
  Ratio: 1257

## CC1=CN([C@H]2C[C@H](N=[N+]=[N-])[C@@H](CO)O2)C(N)NC1=O (stereo partly specified)
[7]
  half-life: > 168 h
[1]
  CC50 (50% host cell growth inhibition): 470 µM
[2]
  pIC50: 4.92
[3]
  Ratio: 39
[4]
  pIC50: 3.94
[8]
  half-life: 2.33 h
[5]
  TCID50: >376 µM
[6]
  Ratio: 3

## [N-]=[N+]=N[C@H]1C[C@H]2O[C@@H]1COC1NC(=O)C(Br)=CN12 (stereo partly specified)
[1]
  CC50 (50% host cell growth inhibition): 168 µM
[2]
  pIC50: 4.55
[3]
  Ratio: 6
[4]
  pIC50: 4.79
[8]
  half-life: 0.238 h
[9]
  half-life: 60.5 h
[5]
  TCID50: >319 µM
[6]
  Ratio: 20

## [N-]=[N+]=N[C@H]1C[C@H]2O[C@@H]1COC1NC(=O)C=CN12 (stereo partly specified)
[1]
  CC50 (50% host cell growth inhibition): >100 µM
[2]
  pIC50: 5.31
[3]
  Ratio: 20
[10]
  half-life: 0.188 h
[9]
  half-life: 120 h

## CC1=CN2C(NC1=O)OC[C@H]1O[C@@H]2C[C@@H]1N=[N+]=[N-] (stereo partly specified)
[1]
  CC50 (50% host cell growth inhibition): >100 µM
[2]
  pIC50: 6.25
[3]
  Ratio: 179
[4]
  pIC50: 6.57
[8]; read-out: T1/2 h/
  half-life: 0.492 h
[9]
  half-life: > 75 h
[5]
  TCID50: >400 µM
[6]
  Ratio: 1481

## [N-]=[N+]=N[C@H]1C[C@H]2O[C@@H]1COC1NC(=O)C(I)=CN12 (stereo partly specified)
[1]
  CC50 (50% host cell growth inhibition): 194 µM
[2]
  pIC50: 4.57
[3]
  Ratio: 7
[4]
  pIC50: 4.75
[5]
  TCID50: >277 µM
[6]
  Ratio: 16

## CC1=CN2C(NC1=O)OC[C@@H]1CC[C@H]2O1 (stereo partly specified)
[7]
  half-life: 84.3 h
[11]
  TCID50: >480 µM
[1]
  CC50 (50% host cell growth inhibition): 346 µM
[2]
  pIC50: 4.32
[3]
  Ratio: 7
[4]
  pIC50: < 3.32
[8]
  half-life: 0.00381 h
[6]
  Ratio: 1

## Cc1cn([C@H]2CC[C@@H](CO)O2)c(=O)[nH]c1=O
[2]
  pIC50: 6.42
[3]
  Ratio: 631
[4]
  pIC50: < 3.35
[5]
  TCID50: >442 µM
[6]
  Ratio: 1

## [N-]=[N+]=N[C@H]1C[C@H](n2ccc(=O)[nH]c2=O)O[C@@H]1CO [NAVURIDINE]
[1]
  TCID50: 166 µM
[2]
  pIC50: 5.56
[3]
  Ratio: 60
[4]
  pIC50: 3.86
[5]
  TCID50: >395 µM
[6]
  Ratio: 3

## Cc1cn([C@H]2C[C@H](N=[N+]=[N-])[C@@H](CO)O2)c(=O)[nH]c1=O [ZIDOVUDINE]
[2]
  pIC50: 7.00
[3]
  Ratio: 290
[4]
  pIC50: 7.64
[5]
  TCID50: >400 µM
[6]
  Ratio: 17391

Source: ChEMBL document CHEMBL1124637, “Synthesis and antiviral activity of several 2,5'-anhydro analogues of 3'-azido-3'-deoxythymidine, 3'-azido-2',3'-dideoxyuridine, 3'-azido-2',3'-dideoxy-5-halouridines, and 3'-deoxythymidine against human immunodeficiency virus and Rauscher-murine leukemia virus” (J Med Chem, 1989)
